These results are taken from ChEMBL document CHEMBL1124987, “7-Deaza-2-phenyladenines: structure-activity relationships of potent A1 selective adenosine receptor antagonists” (J Med Chem, 1990).

Each structure is given as a SMILES string. Activity calls are given as the source filed them. The calls are words filed in the database; no cut-off is given here. A value given as a limit tells only on which side of the number the result lay.

Test [1] deals with T1, Adenosine receptor A1 (Rattus norvegicus, UniProt P25099).
T1 sequence (P25099 whole entry): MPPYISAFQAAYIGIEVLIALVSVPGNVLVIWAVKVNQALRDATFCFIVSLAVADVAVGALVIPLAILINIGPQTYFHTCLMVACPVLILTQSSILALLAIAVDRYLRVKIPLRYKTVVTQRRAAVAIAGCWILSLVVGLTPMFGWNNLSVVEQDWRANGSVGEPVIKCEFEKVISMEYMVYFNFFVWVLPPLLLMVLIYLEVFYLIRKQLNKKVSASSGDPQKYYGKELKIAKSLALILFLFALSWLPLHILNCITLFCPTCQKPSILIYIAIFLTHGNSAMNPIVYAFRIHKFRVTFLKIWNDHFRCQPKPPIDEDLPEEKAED
As to the kind of experiment: Binding affinity against Adenosine A1 receptor from rat brain membrane using [3H]R-PIA as radioligand. Put shortly:
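Rat cerebral cortical membranes; displacement of [3H]-(R)-PIA (Kd 1 nM) by a range of test concentrations. Nonspecific binding defined with 5 mM theophylline. Triplicate determinations in three separate experiments. IC50 converted to Ki via Cheng-Prusoff.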

Test [2] addresses Adenosine A2 receptor (Rattus norvegicus, UniProt P29276+P30543). As to the kind of experiment: Binding affinity against Adenosine A2 receptor from rat striatal membrane using [3H]NECA as radioligand.
Test [3] deals with T2, Adenosine A2 receptor (Rattus norvegicus) (UniProt P29276+P30543). The experiment in a line: Inhibition of adenylate cyclase stimulation via Adenosine A2 receptor by NECA in rat striatal membrane. In kind it is functional, cell membranes. As to conditions: Striatum. The method, boiled down:
(§1)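 Rat striatal membranes; adenylate cyclase stimulated by NECA through A2 receptors, with antagonist present or absent. K_B derived by Schild equation from the NECA EC50 ratio with versus without antagonist.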

Test [4] concerns the target T2, Adenosine A2 receptor (Rattus norvegicus). As to the kind of experiment: Inhibition of adenylate cyclase stimulation via Adenosine A2 receptor by NECA in rat pheochromocytoma PC12 cells. In kind it is functional, cell-based. As to conditions: PC-12. The method, boiled down:
(§2)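 Membranes from rat pheochromocytoma PC12 cells; adenylate cyclase activated via A2 receptors by NECA, measured with a range of antagonist concentrations. K_B from the Schild equation using the ratio of NECA EC50 values with and without antagonist. Means ± SEM of three separate experiments in triplicate.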

Test [5] addresses T3, Adenosine receptor A1 (Rattus norvegicus) (UniProt P25099).
T3 sequence (whole entry): T1 sequence (P25099 whole entry)
As to the kind of experiment: Reversal of adenylate cyclase inhibition via Adenosine A1 receptor by R-PIA in rat fat cells. The format is functional, cell-based. The method, boiled down: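 Rat fat cell membranes; adenylate cyclase inhibited by R-PIA through A1 receptors, and antagonist reversal measured. K_B calculated with the Schild equation from the ratio of R-PIA IC50 values with and without antagonist.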

In test [6] the target is T2, Adenosine A2 receptor (Rattus norvegicus). As to the kind of experiment: Inhibition of adenylate cyclase stimulation via Adenosine A2 receptor by NECA in rat striatal membrane; b= No effect. In kind it is functional. Put shortly:
as §1

For test [7] the target is unchanged. The experiment in a line: Inhibition of adenylate cyclase activity via A2 receptors by NECA in rat PC12 cells; c = Noncompetitive inhibition. As to conditions: PC-12. In kind it is functional, cell-based. Put shortly: as §2

For orientation: Ki means the dissociation constant of the complex between target and ligand, obtained from inhibition or displacement. The low end stands for a stronger hold on the target, the high end for a looser hold on the target.

`COc1cccc(-n2c(C)c(C)c3c(N)ncnc32)c1OC` registered a Ki in test [1] of 54.3 µM. In other words, the double-digit micromolar range.

On to `Cc1[nH]c2nc(-c3ccccc3Cl)nc(N)c2c1C`, for which the figures for the Ki in test [2] and in test [1] were 85.6 µM and 5.17 µM, respectively.

Turning to `Nc1ncnc2c1c1c(n2-c2ccccc2)CCCC1`, the Kb in test [3] was 31.6 µM; in test [4], 7.5 µM. The Ki in test [2] came out at 10.9 µM; in test [1] it was 3.24 µM.

For the compound `Sc1nc(S)c2c3c(n(-c4ccccc4)c2n1)CCCC3`, the figures for the Ki in test [2] and in test [1] were > 250 µM and 84.8 µM, respectively.

Consider `Oc1ncnc2c1c1ccccc1n2-c1ccccc1`, for which the Kb was 0.22 µM in test [4] and 1.4 µM in test [5]. The Ki in test [2] came to 1.44 µM.

For the compound `Cc1[nH]c2nc(-c3cccc(Cl)c3)nc(N)c2c1C`, the results for the Ki in test [2] and in test [1] were 20.8 µM and 0.73 µM, respectively.

Regarding `Cc1[nH]c2nc(-c3ccccc3)nc(N)c2c1C`, the Kb in test [4] came to 5.5 µM; in test [5], 0.8 µM. Further, the Ki is 21.3 µM in test [2] and 1.49 µM in test [1].

Turning to `Cc1c(C)n(Cc2ccc(Br)cc2)c2ncnc(N)c12`, the figures for the Ki in test [2] and in test [1] were 154.9 µM and > 100 µM, respectively.

On to `CS(=O)(=O)c1nc(S(C)(=O)=O)c2c3c(n(-c4ccccc4)c2n1)CCCC3`, for which the values for the Ki in test [2] and in test [1] were 157 µM and 16.9 µM, respectively.

With `Cc1c(C)n(-c2ccccc2)c2nc(-c3ccccc3)nc(N)c12`, the Ki in test [2] is 0.024 µM; in test [1], 0.036 µM.

Consider `Cc1[nH]c2ncnc(N)c2c1C`, for which the Ki was found to be 208 µM in test [2] and 55 µM in test [1].

As for `NNc1ncnc2c1c1ccccc1n2-c1ccccc1`, the Ki worked out at 7.71 µM in test [2] and 8.42 µM in test [1].

With `c1ccc(-n2c3ccccc3c3c(NC4CCCCC4)ncnc32)cc1`, the Ki in test [2] was 133 µM; in test [1], 1.96 µM.

On to `O=c1[nH]cnc2c1c1ccccc1n2-c1ccccc1`, for which affinity in test [1] was put at a Ki of 0.88 µM. This counts as sub-micromolar.

For `Cc1c(C)n(C(C)c2ccccc2)c2nc(-c3ccccc3Cl)nc(N)c12` (centres undefined), the results for the Ki in test [2] and in test [1] were 28.1 µM and 0.052 µM, respectively.

Regarding `Clc1ncnc2c1c1ccccc1n2-c1ccccc1`, the Ki in test [2] was determined as 4.06 µM; in test [1], 2.42 µM.

On to `Cc1nc(N)c2c(C)c(C)[nH]c2n1`, for which the Ki in test [2] was > 250 µM; in test [1], 88 µM.

For the compound `C=CCn1c(C)c(C)c2c(N)ncnc21`, the Kb in test [4] turned out to be 40 µM. Also, the results for the Ki in test [2] and in test [1] were 83 µM and 49 µM, respectively.

With `Nc1ncnc2c1c1ccccc1n2-c1ccccc1`, the Kb in test [3] was determined as 14 µM; in test [4], 1.73 µM; in test [5], 3.3 µM. Also, the values for the Ki in test [2] and in test [1] were 5.98 µM and 1.95 µM, respectively.

With `Cc1c(C)n(-c2ccccc2)c2nc(-c3ccccc3Cl)nc(N)c12`, the Ki in test [2] amounted to 40.7 µM; in test [1], 0.99 µM.

Take `Cc1c(C)n([C@H](C)c2ccccc2)c2nc(-c3ccccc3)nc(N)c12`: the results for the Kb in test [4] and in test [5] were 3.06 µM and 0.0038 µM, respectively. In addition, the Ki is 3.71 µM in test [2] and 0.0047 µM in test [1].

As for `Cc1c(C)n(-c2ccccc2)c2nc(-c3ccc(Cl)cc3)nc(N)c12`, the Kb result in test [6] is “inactive”. Also, the Ki is > 250 µM in test [2] and 0.122 µM in test [1]. Further, the Kb result in test [7] was “Non-competitive inhibition”; in test [5], 0.057 µM.

In the case of `Cc1nc(N)c2c(C)c(C)n(-c3ccccc3)c2n1`, the figures for the inhibitory constant (Ki) in test [2] and in test [1] were 203 µM and 30.4 µM, respectively.

On to `Cc1c(C)n([C@H]2C[C@H](O)[C@@H](CO)O2)c2ncnc(N)c12`, for which the Ki in test [2] and in test [1] was > 250 µM each time.

`Nc1ncnc2c1ccn2-c1ccccc1`: the Kb in test [4] was found to be 17 µM; in test [5], 4.6 µM. Moreover, the Ki in test [2] amounted to 25 µM; in test [1] it was 3.1 µM.

For `O=c1[nH]cnc2c1c1c(n2-c2ccccc2)CCCC1`, affinity in test [1] was put at a Ki of 2.07 µM.

For the compound `Cc1c(C)n(C(C)c2ccccc2)c2nc(-c3cccc(Cl)c3)nc(N)c12` (centres undefined), the inhibition constant (Ki) in test [2] turned out to be 59.9 µM; in test [1], 0.028 µM.

Regarding `Nc1ncnc2c1c(C=O)c(C=O)n2-c1ccccc1`, the Ki in test [2] stood at 76.3 µM; in test [1] it was 50.1 µM.

On to `Cc1[nH]c2ncnc(O)c2c1C`, for which, in test [4], the Kb amounted to 33 µM. Moreover, the inhibition constant (Ki) in test [2] stood at 176 µM; in test [1] it was 58 µM.

For the compound `Cc1c(C)n([C@@H](C)c2ccccc2)c2nc(-c3ccccc3)nc(N)c12`, the results for the Ki in test [2] and in test [1] were 80.8 µM and 0.165 µM, respectively.

Take `Oc1ncnc2c1c1c(n2-c2ccccc2)CCCC1`: the figures for the Kb in test [3] and in test [4] were 1.76 µM and 0.87 µM, respectively. The Ki in test [2] stood at 1.35 µM.

As for `Cc1c(C)n(-c2ccccc2)c2ncnc(N)c12`, the results for the Kb in test [4] and in test [5] were 62 µM and 22 µM, respectively. Besides, the Ki in test [2] came to 123 µM; in test [1], 18 µM.

In the case of `CCCCCCn1c(C)c(C)c2c(N)ncnc21`, in test [4], the Kb came to 42 µM. In addition, the Ki came out at 263 µM in test [2] and 60 µM in test [1].

In test [1], `Nc1ncnc2c1c(C(=O)O)c(C(=O)O)n2-c1ccccc1` displayed a Ki of 67 µM.

In the case of `CSc1nc(SC)c2c3c(n(-c4ccccc4)c2n1)CCCC3`, the inhibition constant (Ki) is > 250 µM in test [2] and 97.8 µM in test [1].

Take `Cc1[nH]c2nc(-c3ccc(Cl)cc3)nc(N)c2c1C`: the values for the Ki in test [2] and in test [1] were 35.6 µM and 1.24 µM, respectively.
